High-throughput results as filed in PubChem.
Hits are enriched below; roughly 1.9% of the tested compounds scored in any of these assays.
M4 antag = CHRM4 antagonism in calcium assay; CHO-hM4 cells, ACh EC80, Fluo-8 calcium fluorescence; P08173; 360,000 tested, 0.73% active; AID 624125; inhibition, % at 3 µM;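 active = inhibition above its plate's cutoff, the mean inhibition of sample wells plus 3 SD, cut at about 27% in these data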;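 note: 0% = acetylcholine EC80 with DMSO and 100% = DMSO without agonist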
Target sequence (P08173 whole entry, looked up): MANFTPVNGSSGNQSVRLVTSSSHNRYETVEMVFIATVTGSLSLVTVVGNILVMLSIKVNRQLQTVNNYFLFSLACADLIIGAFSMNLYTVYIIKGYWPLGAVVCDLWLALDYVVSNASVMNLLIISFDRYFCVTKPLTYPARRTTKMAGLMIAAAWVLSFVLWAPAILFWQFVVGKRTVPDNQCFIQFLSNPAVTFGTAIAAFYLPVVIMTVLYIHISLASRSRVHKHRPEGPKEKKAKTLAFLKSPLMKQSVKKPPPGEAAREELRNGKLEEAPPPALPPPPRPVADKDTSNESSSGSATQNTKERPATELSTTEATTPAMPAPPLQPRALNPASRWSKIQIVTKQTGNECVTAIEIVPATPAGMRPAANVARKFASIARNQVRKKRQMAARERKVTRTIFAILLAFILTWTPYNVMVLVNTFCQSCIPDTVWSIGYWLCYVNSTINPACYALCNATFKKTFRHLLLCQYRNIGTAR
CHRM4 PAM = positive allosteric modulators of human muscarinic M4 receptor | AID 624126 | P08173 | activation, % at 3 µM | CHO-K1 hM4/Gqi5, Fluo-8 calcium fluorescence, ACh EC20; 0% = ACh EC20, 100% = maximal ACh | 360,000 tested, 0.4% active;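 active = activation above its plate's cutoff, the mean activation of sample wells plus 3 SD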
M5 ag = agonists of human muscarinic M5 receptor (CHRM5). P08912. CHO-K1 hM5 cells, Fluo-8 calcium fluorescence; 0% DMSO wells, 100% maximal acetylcholine response. activation, % at 3 µM. 360,000 tested, 0.19% active;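 active = activation above the run's mean over test compounds plus 3 SD, cut at about 23% in these data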;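 note: signal is peak over basal fluorescence ratio across the kinetic read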
CHRM5 PAM = CHRM5 positive allosteric modulation; P08912; CHO-K1 hM5, Fluo-8 calcium, ACh EC20 PAM; 0% = ACh EC20, 100% = ACh EC100; 360,000 tested, 0.3% active; activation, % at 3 µM;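 active = activation above the run cutoff, the mean activation of all test compounds plus 3 SD, cut at about 18% in these data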
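Replicates: One well per compound, no replicates | System: Human M5 receptor in CHO-K1 cells | Benchmarks: Low control EC20 acetylcholine (0%), high control EC100 acetylcholine (100%) | Probe or stimulus: Acetylcholine, EC20 level | Times: Fluo-8 loading 80 min at 37 °C plus 30 min room temperature | Signal: Intracellular calcium via Fluo-8 fluorescence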
CHRM4 agonist = agonists of human muscarinic M4 receptor (CHRM4); P08173; CHO-K1 hM4/Gqi5, Fluo-8 calcium fluorescence; vehicle 0%, full acetylcholine response 100%; activation, % at 3 µM; 360,000 tested, 0.14% active; AID 624127;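 active = activation above the run mean over all test wells plus 3 SD, cut at about 32% in these data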;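 note: peak over basal fluorescence ratio per well then scaled between controls; 0% = DMSO wells and 100% = acetylcholine at EC100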
CHRM5 antagonist = blocks acetylcholine activation of human M5 receptor; P08912; CHO-hM5 cells, Fluo-8 calcium fluorescence, ACh EC80; inhibition, % at 3 µM; 360,000 tested, 0.59% active; AID 624040;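 active = inhibition above a per-plate cutoff, the mean of that plate's test compounds plus 3 SD, cut at about 27% in these data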;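 note: 0% = acetylcholine EC80 with DMSO and 100% = DMSO without agonist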
Active calls of the source: *.

SMILES	M4 antag	CHRM4 PAM	M5 ag	CHRM5 PAM	CHRM4 agonist	CHRM5 antagonist
O=C1NC(=O)N(c2cccc(Cl)c2)C(=O)/C1=C\c1ccc(Sc2nc3ccccc3[nH]2)o1	6	-7	36*	-24	25	18
O=c1[nH]c2ccccc2n1C1CCN(Cc2ccc(-c3nc4ccc(F)cc4nc3-c3ccccc3)cc2)CC1	2	-1	7	-13	3	13
COC(=O)C1=C(c2ccc(S(C)(=O)=O)cc2)C[C@@H]2CC[C@H]1N2C(=O)NCc1ccc(C(F)(F)F)cc1	6	-6	0	-7	1	4
COc1cc(C(=O)OC2C[C@H]3CC[C@@H](C2)N3C)ccc1O (some centres not stated)	3	-4	-8	0	0	1
Brc1ccc2c(c1)C(OC1CN3CCC1CC3)c1ccccc1CS2 (configuration not stated)	100*	-41	-1	-19	10	100*
CCC(C)NC(=O)c1c(N)n(Cc2ccc3c(c2)OCO3)c2nc3ccccc3nc12 (configuration not stated)	-9	5	9	19*	4	-5
O=c1c2ccccc2nc(-c2ccccc2Cl)n1-c1cccc(O)c1	11	-3	-2	-4	3	5
C[C@@H]1O[C@@H](O[C@H]2C[C@@H](O)[C@]3(CO)[C@H]4[C@H](O)C[C@]5(C)[C@@H](C6COC(=O)C6)CC[C@]5(O)[C@@H]4CC[C@]3(O)C2)[C@H](O)[C@H](O)[C@H]1O (some centres not stated)	34*	-15	0	-7	1	-5
COc1ccc2ccccc2c1CNCCc1ccccc1	5	-4	-4	18*	5	-4
CCC(CO)(C(=O)OC1CC2CCC(C1)N2C)c1ccccc1 (configuration not stated)	100*	-17	-16	-33	1	99*
CCCCn1nnnc1C(CCc1ccccc1)N1CCC(n2c(=O)[nH]c3ccccc32)CC1 (configuration not stated)	3	-5	6	-12	22	3
COc1ccc(OCC#CCN2CCC(C)CC2)cc1	8	-10	-10	-7	0	13
c1ccc(C(c2ccccc2)c2ccncc2)cc1	42*	-16	-11	-38	5	37*
Clc1ccc(C[n+]2c(-c3ccccc3)cc(-c3ccccc3)cc2-c2ccccc2)cc1	31*	-10	-9	-19	6	23
CN1C(=O)CCC2(C)C1=CCC1C2CCC2(C)C1CCC2(C)O (configuration not stated)	-4	13	4	18*	2	-7
COC(=O)C1(F)C(=O)NC(=O)NC1O (configuration not stated)	8	6	3	-2	1	3
C=C(C)[C@@H]1[C@H]2OC(=O)[C@H]1[C@]1(O)C[C@H]3O[C@]34C(=O)O[C@H]2[C@]14C	0	-5	1	-2	0	0
CCOc1ccc(-c2c(C)n(-c3ccc(OCC)cc3)c3[n+]2CCCCC3)cc1	21	-37	-4	-30	12	35*
CN(C)c1ccc(-[n+]2c(-c3ccccc3)cc(-c3ccccc3)cc2-c2ccccc2)cc1	56*	-21	-4	-16	18	78*
CSCCC(c1nnnn1Cc1ccccc1)N1CCC(n2c(=O)[nH]c3ccccc32)CC1 (configuration not stated)	23	-15	30*	-12	23	7
Cc1ccc(-c2cc(-c3ccc(C)cc3)[n+](-c3ccccc3)c(-c3ccc(C)cc3)c2)cc1	65*	-21	-3	-43	30	31*
Cc1ccc(C(=O)N/C(=C\Cl)P(=O)(c2ccccc2)c2ccccc2)cc1	-5	1	-3	1	1	-13
C[C@]12CC[C@H](O)C[C@@H]1CC[C@@H]1[C@@H]2CC[C@]2(C)C(=O)CC[C@@H]12	-13	-9	48*	-18	20	0
N#CC12CNCC1CN=N2 (configuration not stated)	-13	6	-4	-2	2	1
c1ccc(CN2Cc3ccccc3-n3nncc3C2)nc1	-18	3	0	1	2	0
SMILES	M4 antag	CHRM4 PAM	M5 ag	CHRM5 PAM	CHRM4 agonist	CHRM5 antagonist
O=C1NC(=S)SC1=Cc1ccc(N(CCCl)CCCl)cc1	7	6	19	-18	4	18
CCCC[N+]12CCC(CC1)C(=C(c1ccccc1)c1ccccc1)C2	57*	-16	-9	-19	1	72*
C[N+](C)(C)CC#CCOC(=O)Nc1cccc(Cl)c1	6	-20	89*	-20	44*	78*
CCC(c1nnnn1C1CCCCC1)N1CCC2(CC1)C(=O)NCN2c1ccccc1 (configuration not stated)	-20	9	3	9	1	-18
OC(c1ccccc1)(c1ccccc1)C1CN2CCC1CC2 (configuration not stated)	75*	-21	-12	-22	1	99*
O=C1NC(=O)C(=Cc2ccc(N3CCN(C(=O)c4ccccc4)CC3)c([N+](=O)[O-])c2)C(=O)N1	48*	54*	5	-2	41*	2
C=CCn1c(O)c(C=NC2CCN(Cc3ccccc3)CC2)c(=O)[nH]c1=O	-7	12*	-8	-2	1	5
Cc1nc2cc([N+](=O)[O-])ccc2c(=O)n1-c1cccc(Br)c1	3	1	3	0	5	1
N#CC1c2ccccc2C=CN1C(=O)c1ccc(N(CCCl)CCCl)cc1 (configuration not stated)	-11	4	1	2	0	9
O=[N+]([O-])NC1=NCN(Cc2ccco2)CN1Cc1ccco1	-2	6	1	19*	1	-5
CC(C)(C)n1nnnc1C(c1ccnc2ccccc12)N1CCC2(CC1)C(=O)NCN2c1ccccc1 (configuration not stated)	0	-6	5	-3	2	2
c1ccc2c(CN3CCCCCCC3)c[nH]c2c1	32*	-22	-4	-4	0	6
CC1CCCCN1CC(O)c1c[nH]c2ccccc12 (configuration not stated)	0	3	-4	4	1	5
O=C(NC1CCCCC1)N1Cc2cc(-c3cccc(F)c3)ccc2-n2nncc2C1	-5	3	0	-2	-1	5
CC(C)CN1Cc2cc(-c3cccc(F)c3)ccc2-n2nncc2C1	-10	-4	0	-8	0	9
COC(=O)C1=C(c2ccc(S(C)(=O)=O)cc2)C[C@@H]2CC[C@H]1N2C	-9	1	3	5	2	-3
CCc1ccc(-n2c(O)c(/C=N/N3CCCCC3c3cccnc3)c(=O)[nH]c2=O)cc1 (configuration not stated)	0	11	3	19*	0	-11
Clc1ccc(OCC#CCN2CCCC2)cc1	2	-22	-10	-17	2	31*
CC(=O)Nc1cccc([As](=O)(c2cccc(NC(C)=O)c2)c2cccc(NC(C)=O)c2)c1	4	-5	2	1	1	9
